Tests used:
[1] = target: T1, Tyrosine-protein kinase ITK/TSK (Homo sapiens) (UniProt Q08881); test: Inhibition of human full-length N-terminal GST-fused ITK (2 to 620 (end)residues) expressed in baculovirus expression system at 20 uM measured after 1 hr in presence of peptide substrate and ATP by off-chip mobility shift assay relative to control
T1 sequence (whole entry): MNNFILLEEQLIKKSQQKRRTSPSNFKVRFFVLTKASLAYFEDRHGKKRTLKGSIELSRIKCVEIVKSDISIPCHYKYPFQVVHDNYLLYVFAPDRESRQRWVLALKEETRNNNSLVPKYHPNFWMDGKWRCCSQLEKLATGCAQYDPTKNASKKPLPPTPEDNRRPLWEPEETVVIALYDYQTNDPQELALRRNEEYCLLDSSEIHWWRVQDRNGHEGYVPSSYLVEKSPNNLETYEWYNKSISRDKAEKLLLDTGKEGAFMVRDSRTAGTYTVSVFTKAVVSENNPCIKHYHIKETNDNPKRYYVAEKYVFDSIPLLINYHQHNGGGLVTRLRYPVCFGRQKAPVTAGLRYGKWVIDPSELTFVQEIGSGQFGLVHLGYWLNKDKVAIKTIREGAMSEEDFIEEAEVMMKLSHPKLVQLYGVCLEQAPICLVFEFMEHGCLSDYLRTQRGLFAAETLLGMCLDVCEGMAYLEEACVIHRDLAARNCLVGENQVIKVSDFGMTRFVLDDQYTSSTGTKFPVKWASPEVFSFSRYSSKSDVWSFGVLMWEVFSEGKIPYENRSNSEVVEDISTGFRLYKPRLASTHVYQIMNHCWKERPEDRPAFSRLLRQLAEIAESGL
Method in brief: (§1)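 Off-chip mobility shift assay. Product and substrate peptides were separated; activity was taken as P/(P+S). Complete reaction was set as 0% inhibition and enzyme-free background as 100%. Run in triplicate, mean ± SD.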

[2] = target: Tyrosine-protein kinase SYK (Homo sapiens) (UniProt P43405); test: Inhibition of human full-length N-terminal GST-fused SYK (1 to 635 (end)residues) expressed in baculovirus expression system at 20 uM measured after 1 hr in presence of peptide substrate and ATP by off-chip mobility shift assay relative to control; method in brief: as §1
[3] = Induction of apoptosis in human HCC827 Gefitinib-resistant (GR) cells assessed as late apoptotic/necrotic cells at 20 uM measured after 24 hrs by Annexin V-[…]propidium iodide staining based flow cytometry relative to control; format: functional, HCC827 Gefitinib-resistant (GR) cell
Method in brief: (§2)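 Resistant cells were seeded at 500.000 per dish and treated the next day for 24 h at 20 μM. Cells were harvested, washed in PBS, and stained with annexin V-Alexa 488 and PI, then analysed by flow cytometry. Early apoptotic cells were scored as annexin+/PI−, late apoptotic/necrotic cells as annexin+/PI+.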

[4] = Induction of apoptosis in human PC9-OR cells assessed as early apoptotic cells at 20 uM measured after 24 hrs by Annexin V-[…]propidium iodide staining based flow cytometry relative to control; format: functional; method in brief: as §2

inhibition [1] | inhibition [2] | SMILES | Activity [3] | Activity [4]
52.8% | 54.1% | Cc1ccc(NC(=O)CN2C(=O)/C(=N\NC(=O)c3cc(Br)ccc3O)c3ccc(Br)cc32)cc1 | 90.8% | 57.5%
70.3% | 91.9% | Cc1ccc(NC(=O)CN2C(=O)/C(=N\NC(=O)c3cc(Br)ccc3O)c3ccccc32)cc1 | 96.2% | 75.5%
56.7% | 89.7% | O=C(CN1C(=O)/C(=N\NC(=O)c2cc(Br)ccc2O)c2c(Br)cccc21)Nc1ccc([N+](=O)[O-])cc1 |  | 
58.9% | 49.4% | Cc1ccc(NC(=O)CN2C(=O)/C(=N\NC(=O)c3cc(Br)ccc3O)c3ccc(Cl)cc32)cc1 |  | 

Reference: ChEMBL document CHEMBL6134769, “Discovery of N-substituted-2-oxoindolin benzoylhydrazines as c-MET/SMO modulators in EGFRi-resistant non-small cell lung cancer” (RSC Med Chem, 2025)
